In ChEMBL document CHEMBL4190394, “Discovery of Novel Pazopanib-Based HDAC and VEGFR Dual Inhibitors Targeting Cancer Epigenetics and Angiogenesis Simultaneously” (J Med Chem, 2018):
Calls of active or inactive are those of the source. The rule behind the calls is not given here.

Legend:
[1] = biological target: Mast/stem cell growth factor receptor Kit (Homo sapiens, UniProt P10721); assay: Inhibition of C-kit (unknown origin) after 40 mins by kinase-Glo assay
In short: (§1)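 Kinase-Glo luminescent assay run by a contract lab. Compound, kinase, substrate and ATP diluted in kinase buffer and incubated 40 min at room temperature. IC50 obtained by nonlinear regression of normalized dose–response.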

Mus musculus [2] = assay: Toxicity in nu BALB/c mouse xenografted with human HT-29 cells assessed as reduction in body weight at 50 mg/kg , po administered for 25 consecutive days measured every day during compound dosing; format: organism-based; conditions: in vivo
Thoracic aorta = assay: Antiangiogenic activity in Sprague-Dawley rat thoracic aorta ring assessed as reduction in micro-vessel growth at 5 uM treated every day for 6 days by matrigel-based inverted microscopic analysis relative to control; format: functional, tissue-based
In short: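 Aortas taken from 4–6-week-old Sprague–Dawley rats, cut into 1-mm rings and embedded in Matrigel. Rings held 30 min at 37 °C, 5% CO2, then treated daily for 6 days with compound or 0.5% DMSO vehicle. Microvessel outgrowth photographed on day 7 at ×200. Three independent experiments.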

HT-1080 = assay: Antiproliferative activity against human HT1080 cells after 72 hrs by MTT assay; format: functional, cell-based; conditions: HT-1080, 72 h
[3] = Oral bioavailability in Sprague-Dawley rat at 10 mg/kg by LC-MS/MS analysis; format: ADME, organism-based; conditions: in vivo
In short: (§2)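 Sprague–Dawley rats (N = 6) dosed with the hydrochloride salt, 2 mg/kg IV or 10 mg/kg PO. Jugular vein blood drawn at set time points and kept on ice. Plasma separated by centrifugation, stored at -80 °C, and quantified by LC-MS/MS.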

[4] = Cmax in Sprague-Dawley rat at 10 mg/kg, po by LC-MS/MS analysis; format: ADME, organism-based; parameters: dose 10 mg/kg, route oral; conditions: in vivo; in short: as §2
[5] = Tmax in Sprague-Dawley rat at 10 mg/kg, po by LC-MS/MS analysis; format: ADME, organism-based; conditions: in vivo; in short: as §2
[6] = Tmax in Sprague-Dawley rat at 2 mg/kg, iv by LC-MS/MS analysis; format: ADME, organism-based; conditions: in vivo; in short: as §2
HEL = assay: Antiproliferative activity against human HEL cells after 72 hrs by MTT assay; format: functional, cell-based
KG-1 = assay: Antiproliferative activity against human KG1 cells after 72 hrs by MTT assay; format: functional, cell-based; conditions: KG-1, 72 h
PC-3 = assay: Antiproliferative activity against human PC3 cells after 72 hrs by MTT assay; format: functional, cell-based; conditions: PC-3, 72 h
[7] = Apparent volume of distribution in Sprague-Dawley rat at 2 mg/kg, iv by LC-MS/MS analysis; format: ADME, organism-based; conditions: in vivo, read-out: Vz; in short: as §2
HT-29 [8] = assay: Antitumor activity against human HT-29 cells xenografted in BALB/c nu mouse assessed as tumor growth level at 50 mg/kg, po administered for 25 consecutive days measured every 3 days during compound dosing relative to control; format: functional
In short: (§3)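 HT-29 cells (1×10^7) implanted s.c. in right flank of male BALB/c-nu mice aged 5–6 weeks. At about 100 mm³ (day 10), mice randomized 6 per group and dosed orally for 25 consecutive days. Controls received PBS with 5% DMSO. T/C is mean RTV (Vt/V0) treated over control. TGI taken from final tumor weights. Student's two-tailed t test.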

[9] = biological target: Vascular endothelial growth factor receptor 1 (Homo sapiens, UniProt P17948); assay: Inhibition of VEGFR-1 (unknown origin) after 40 mins by kinase-Glo assay; in short: as §1
Chain of Vascular endothelial growth factor receptor 1 (P17948 whole entry): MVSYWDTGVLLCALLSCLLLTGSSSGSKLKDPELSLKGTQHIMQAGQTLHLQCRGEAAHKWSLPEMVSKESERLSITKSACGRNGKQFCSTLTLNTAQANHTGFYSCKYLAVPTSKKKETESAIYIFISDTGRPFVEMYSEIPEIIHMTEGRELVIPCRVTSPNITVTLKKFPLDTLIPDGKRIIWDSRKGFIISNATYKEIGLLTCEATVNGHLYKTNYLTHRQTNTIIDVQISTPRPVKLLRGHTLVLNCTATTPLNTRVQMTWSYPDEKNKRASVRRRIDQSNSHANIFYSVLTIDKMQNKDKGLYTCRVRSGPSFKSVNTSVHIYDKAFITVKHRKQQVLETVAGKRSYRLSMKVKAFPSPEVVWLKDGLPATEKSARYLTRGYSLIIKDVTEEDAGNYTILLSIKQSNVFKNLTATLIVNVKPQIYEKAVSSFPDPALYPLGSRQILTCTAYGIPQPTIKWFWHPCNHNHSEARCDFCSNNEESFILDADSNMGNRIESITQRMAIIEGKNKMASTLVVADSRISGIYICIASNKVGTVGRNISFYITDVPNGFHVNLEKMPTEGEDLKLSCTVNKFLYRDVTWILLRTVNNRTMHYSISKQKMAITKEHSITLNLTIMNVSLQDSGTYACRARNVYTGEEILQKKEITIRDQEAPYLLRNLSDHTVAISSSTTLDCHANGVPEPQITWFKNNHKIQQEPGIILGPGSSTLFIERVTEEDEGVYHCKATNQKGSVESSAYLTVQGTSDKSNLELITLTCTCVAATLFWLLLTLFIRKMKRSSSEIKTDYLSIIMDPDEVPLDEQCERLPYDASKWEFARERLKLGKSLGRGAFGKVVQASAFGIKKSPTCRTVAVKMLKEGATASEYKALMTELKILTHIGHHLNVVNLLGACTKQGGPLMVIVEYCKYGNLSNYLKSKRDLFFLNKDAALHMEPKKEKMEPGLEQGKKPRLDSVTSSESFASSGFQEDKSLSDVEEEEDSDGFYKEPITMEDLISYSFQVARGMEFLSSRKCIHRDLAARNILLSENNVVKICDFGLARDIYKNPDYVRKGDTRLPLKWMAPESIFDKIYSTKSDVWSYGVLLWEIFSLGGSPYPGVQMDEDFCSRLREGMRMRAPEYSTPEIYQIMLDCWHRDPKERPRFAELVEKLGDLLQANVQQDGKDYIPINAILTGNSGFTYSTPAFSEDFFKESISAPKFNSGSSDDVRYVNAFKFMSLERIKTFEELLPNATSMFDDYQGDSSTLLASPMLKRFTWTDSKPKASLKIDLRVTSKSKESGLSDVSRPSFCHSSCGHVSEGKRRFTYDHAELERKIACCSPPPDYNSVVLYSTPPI

[10] = biological target: Vascular endothelial growth factor receptor 2 (Homo sapiens, UniProt P35968); assay: Inhibition of VEGFR-2 (unknown origin) after 40 mins by kinase-Glo assay; in short: as §1
Chain of Vascular endothelial growth factor receptor 2 (P35968 whole entry): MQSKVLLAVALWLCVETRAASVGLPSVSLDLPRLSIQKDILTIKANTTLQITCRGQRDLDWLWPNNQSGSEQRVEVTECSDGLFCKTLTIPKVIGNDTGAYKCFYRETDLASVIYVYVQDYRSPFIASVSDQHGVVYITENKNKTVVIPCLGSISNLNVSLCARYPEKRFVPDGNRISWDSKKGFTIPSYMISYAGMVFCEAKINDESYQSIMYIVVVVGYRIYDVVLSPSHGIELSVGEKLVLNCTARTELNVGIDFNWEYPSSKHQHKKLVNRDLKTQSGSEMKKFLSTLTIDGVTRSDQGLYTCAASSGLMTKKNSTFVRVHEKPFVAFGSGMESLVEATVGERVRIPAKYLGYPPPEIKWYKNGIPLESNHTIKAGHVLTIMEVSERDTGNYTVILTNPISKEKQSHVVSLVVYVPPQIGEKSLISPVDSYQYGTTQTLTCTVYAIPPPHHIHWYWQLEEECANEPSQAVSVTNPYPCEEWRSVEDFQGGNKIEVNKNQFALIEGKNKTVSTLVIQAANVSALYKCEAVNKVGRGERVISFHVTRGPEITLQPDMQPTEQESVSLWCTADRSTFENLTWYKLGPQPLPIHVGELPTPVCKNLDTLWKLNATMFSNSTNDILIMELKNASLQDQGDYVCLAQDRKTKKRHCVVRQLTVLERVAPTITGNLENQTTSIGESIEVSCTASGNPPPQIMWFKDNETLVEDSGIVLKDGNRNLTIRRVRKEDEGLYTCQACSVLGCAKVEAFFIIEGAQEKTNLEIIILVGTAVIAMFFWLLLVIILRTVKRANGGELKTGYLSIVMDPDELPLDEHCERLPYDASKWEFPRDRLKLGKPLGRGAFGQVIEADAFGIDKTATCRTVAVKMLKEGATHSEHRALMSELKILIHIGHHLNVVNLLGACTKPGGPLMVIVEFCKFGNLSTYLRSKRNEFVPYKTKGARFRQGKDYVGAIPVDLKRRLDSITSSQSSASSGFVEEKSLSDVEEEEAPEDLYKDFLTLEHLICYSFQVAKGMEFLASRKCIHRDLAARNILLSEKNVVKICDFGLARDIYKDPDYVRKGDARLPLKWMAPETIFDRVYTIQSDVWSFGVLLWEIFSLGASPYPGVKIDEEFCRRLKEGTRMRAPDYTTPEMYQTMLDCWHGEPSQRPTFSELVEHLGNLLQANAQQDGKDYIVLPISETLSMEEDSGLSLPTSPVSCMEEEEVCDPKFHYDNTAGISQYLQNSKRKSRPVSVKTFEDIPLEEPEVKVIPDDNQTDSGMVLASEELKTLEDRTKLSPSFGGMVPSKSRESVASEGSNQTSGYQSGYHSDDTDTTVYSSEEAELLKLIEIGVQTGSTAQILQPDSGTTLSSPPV

ACHN = assay: Antiproliferative activity against human ACHN cells after 72 hrs by MTT assay; format: functional, cell-based
[11] = Cmax in Sprague-Dawley rat at 2 mg/kg, iv by LC-MS/MS analysis; format: ADME, organism-based; parameters: dose 2 mg/kg, route intravenous; conditions: in vivo; in short: as §2
HT-29 [12] = assay: Antitumor activity against human HT-29 cells xenografted in BALB/c nu mouse assessed as tumor growth inhibition at 50 mg/kg, po administered for 25 consecutive days measured every 3 days during compound dosing relative to control; format: functional; conditions: HT-29, po, read-out: TGI; in short: as §3
AGS = assay: Antiproliferative activity against human AGS cells after 72 hrs by MTT assay; format: functional, cell-based
MOLT-4 = assay: Antiproliferative activity against human MOLT4 cells after 72 hrs by MTT assay; format: functional, cell-based; conditions: MOLT-4, 72 h
Mus musculus [13] = assay: Toxicity in nu BALB/c mouse spleen xenografted with human HT-29 cells at 50 mg/kg , po administered for 25 consecutive days by macroscopic analysis; format: organism-based; conditions: in vivo
In short: (§4)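 HT-29 xenografted male BALB/c-nu mice dosed orally for 25 days, with PBS (5% DMSO) controls. After treatment mice were sacrificed and dissected, and internal organ injury was examined macroscopically.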

[14] = Clearance in Sprague-Dawley rat at 2 mg/kg, iv by LC-MS/MS analysis; format: ADME, organism-based; conditions: in vivo; in short: as §2
HUVEC [15] = assay: Antiangiogenic activity in human HUVEC cells assessed as reduction in capillary-like tubular network formation at 0.1 uM after 6 hrs by phase-contrast microscopy; format: functional, cell-based
In short: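 HUVECs trypsinized and seeded at 40000/well on Matrigel polymerized 0.5 h at 37 °C. Cells held 6 h at 37 °C in M199 with 5% FBS, with compound or DMSO. Tube formation viewed and photographed by phase-contrast microscopy at 200 magnification. Three independent experiments.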

Histone deacetylase 3 = Histone deacetylase 3 (Homo sapiens, UniProt O15379)
Chain of Histone deacetylase 3 (O15379 whole entry): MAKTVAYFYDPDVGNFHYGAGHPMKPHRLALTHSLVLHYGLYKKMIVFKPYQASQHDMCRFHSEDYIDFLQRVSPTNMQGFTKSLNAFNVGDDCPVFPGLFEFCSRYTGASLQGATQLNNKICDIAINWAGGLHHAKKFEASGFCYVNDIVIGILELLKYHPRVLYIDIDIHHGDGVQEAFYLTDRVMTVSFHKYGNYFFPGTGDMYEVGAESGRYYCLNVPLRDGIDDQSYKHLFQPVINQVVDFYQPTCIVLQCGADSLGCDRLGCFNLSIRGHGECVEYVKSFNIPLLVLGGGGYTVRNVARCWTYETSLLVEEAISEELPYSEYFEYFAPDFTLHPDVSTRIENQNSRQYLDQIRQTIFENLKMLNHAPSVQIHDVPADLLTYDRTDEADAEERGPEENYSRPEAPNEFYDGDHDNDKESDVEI

[16] = biological target: Vascular endothelial growth factor receptor 3 (Homo sapiens, UniProt P35916); assay: Inhibition of VEGFR-3 (unknown origin) after 40 mins by kinase-Glo assay
[17] = Half life in Sprague-Dawley rat at 10 mg/kg, po by LC-MS/MS analysis; format: ADME, organism-based; conditions: in vivo; in short: as §2
[18] = biological target: Fibroblast growth factor receptor 1 (Homo sapiens, UniProt P11362); assay: Inhibition of FGFR1 (unknown origin) after 40 mins by kinase-Glo assay
Chain of Fibroblast growth factor receptor 1 (P11362 whole entry): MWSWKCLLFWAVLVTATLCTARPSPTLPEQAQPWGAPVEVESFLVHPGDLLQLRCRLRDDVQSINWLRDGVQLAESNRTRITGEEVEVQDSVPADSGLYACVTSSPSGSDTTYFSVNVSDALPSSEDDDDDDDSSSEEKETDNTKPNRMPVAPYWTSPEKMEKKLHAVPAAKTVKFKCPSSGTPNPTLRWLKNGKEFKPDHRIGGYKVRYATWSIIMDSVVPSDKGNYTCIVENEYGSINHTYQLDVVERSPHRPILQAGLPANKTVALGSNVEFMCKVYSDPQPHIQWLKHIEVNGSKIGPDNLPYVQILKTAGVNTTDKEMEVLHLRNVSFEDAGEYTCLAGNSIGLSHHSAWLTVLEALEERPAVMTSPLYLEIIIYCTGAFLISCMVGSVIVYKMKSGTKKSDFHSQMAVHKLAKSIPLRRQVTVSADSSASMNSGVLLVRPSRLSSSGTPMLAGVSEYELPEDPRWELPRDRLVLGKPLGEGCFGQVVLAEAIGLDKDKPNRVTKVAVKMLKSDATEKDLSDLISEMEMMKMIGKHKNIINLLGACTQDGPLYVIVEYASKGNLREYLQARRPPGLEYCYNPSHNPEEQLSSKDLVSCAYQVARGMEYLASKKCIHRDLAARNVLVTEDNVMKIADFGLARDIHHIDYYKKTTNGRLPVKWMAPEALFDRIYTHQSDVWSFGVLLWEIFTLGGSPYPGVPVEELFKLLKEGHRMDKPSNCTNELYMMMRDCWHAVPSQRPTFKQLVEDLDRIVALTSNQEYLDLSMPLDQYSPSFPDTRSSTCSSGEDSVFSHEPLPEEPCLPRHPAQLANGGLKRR

Histone deacetylase 2 = Histone deacetylase 2 (Homo sapiens, UniProt Q92769)
Chain of Histone deacetylase 2 (Q92769 whole entry): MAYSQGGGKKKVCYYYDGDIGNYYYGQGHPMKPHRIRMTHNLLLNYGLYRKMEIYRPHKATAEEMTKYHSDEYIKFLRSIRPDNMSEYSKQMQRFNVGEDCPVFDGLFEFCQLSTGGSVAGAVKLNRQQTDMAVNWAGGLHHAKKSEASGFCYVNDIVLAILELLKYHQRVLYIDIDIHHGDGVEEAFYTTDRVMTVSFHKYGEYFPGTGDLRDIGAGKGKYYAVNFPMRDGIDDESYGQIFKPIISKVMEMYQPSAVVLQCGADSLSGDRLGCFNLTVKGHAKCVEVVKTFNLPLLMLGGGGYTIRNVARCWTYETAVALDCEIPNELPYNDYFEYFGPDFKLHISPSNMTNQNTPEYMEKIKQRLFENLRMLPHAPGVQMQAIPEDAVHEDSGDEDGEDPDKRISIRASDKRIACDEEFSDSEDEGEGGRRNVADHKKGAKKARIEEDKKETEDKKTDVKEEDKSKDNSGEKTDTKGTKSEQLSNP

Mus musculus [19] = assay: Hepatotoxicity in nu BALB/c mouse xenografted with human HT-29 cells at 50 mg/kg , po administered for 25 consecutive days by macroscopic analysis; format: toxicity, organism-based; conditions: in vivo; in short: as §4
[20] = biological target: Histone deacetylase 1/2/3 (Homo sapiens) (UniProt Q13547+O15379+Q92769); conditions: HeLa, at 1 µM
HT-29 [21] = assay: Antiproliferative activity against human HT-29 cells after 72 hrs by MTT assay; format: functional, cell-based; conditions: HT-29, 72 h
HUVEC [22] = assay: Cytotoxicity activity against HUVEC after 72 hrs by MTT assay; format: cell-based; conditions: Homo sapiens
In short: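 HUVECs kept in RPMI1640 with 10% FBS at 37 °C, 5% CO2. Cells seeded the day before, grown 12 h, then exposed to a range of compound concentrations for 72 h. Then 0.5% MTT added for 4 h, formazan dissolved in DMSO, and absorbance read at 570 nm.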

[23] = Half life in Sprague-Dawley rat at 2 mg/kg, iv by LC-MS/MS analysis; format: ADME, organism-based; conditions: in vivo; in short: as §2
[24] = MRT (0 to t) in Sprague-Dawley rat at 2 mg/kg, iv by LC-MS/MS analysis; format: ADME, organism-based; conditions: in vivo; in short: as §2

Cc1c2ccc(N(C)c3ccnc(Nc4ccc(C(=O)Nc5ccccc5N)cc4)n3)cc2nn1C
IC50 [1]: 125 nM
Activity (Mus musculus [2]): Non-Toxic
Activity (Thoracic aorta): Active
IC50 (HT-1080): > 5000 nM
bioavailability [3]: 72%
Cmax [4]: 3240 ng/mL
Tmax [5]: 0.5 h
Tmax [6]: 4.8 min
IC50 (HEL): 1520 nM
IC50 (KG-1): 670 nM
IC50 (PC-3): 2380 nM
Vd [7]: 2.06 L/kg
T/C (HT-29 [8]): 65%
IC50 [9]: 22 nM
IC50 [10]: 37 nM
IC50 (ACHN): > 5000 nM
Cmax [11]: 2780 ng/mL
inhibition in vivo at 50 mg/kg (HT-29 [12]): 40%
IC50 (AGS): > 5000 nM
IC50 (MOLT-4): 940 nM
Activity (Mus musculus [13]): Non-Toxic
clearance [14]: 14.6 mL/min/kg
Activity (HUVEC [15]): Active
IC50 (Histone deacetylase 3): 430 nM
IC50 [16]: 46 nM
half-life [17]: 2.1 h
IC50 [18]: 192 nM
IC50 (Histone deacetylase 2): 910 nM
Activity (Mus musculus [19]): Non-Toxic
inhibition [20]: Active
IC50 (HT-29 [21]): 1070 nM
IC50 (HUVEC [22]): 16000 nM
half-life [23]: 1.64 h
MRT last [24]: 1.13 h
